In brackets after ≈: the same amount, converted by molar mass.
Key:
[1] = tested on: Mycobacterium tuberculosis; experiment: Inhibition of MmpL3 in clinical isolates of drug sensitive Mycobacterium tuberculosis V4207 after 7 to 14 days by alamar blue assay
Vero = experiment: Cytotoxicity against african green monkey Vero cells; assay type: cell-based; conditions: Chlorocebus sabaeus
[2] = Selectivity index, ratio of IC50 for african green monkey Vero cells to MIC for clinical isolates of Mycobacterium tuberculosis; assay type: toxicity; conditions: read-out: Selectivity Index
[3] = Stability in human liver microsomes assessed as compound remaining at 3 uM after 1 hr; assay type: ADME, Microsome; conditions: read-out: Stability
How it was run: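 Human liver microsomes incubated with 3 μM starting concentration for 1 h; percent of compound remaining.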

Cytochrome P450 2C9 = Cytochrome P450 2C9 (Homo sapiens, UniProt P11712); experiment: Inhibition of CYP2C9 (unknown origin); assay type: ADME
Cytochrome P450 2C9, sequence (P11712 whole entry): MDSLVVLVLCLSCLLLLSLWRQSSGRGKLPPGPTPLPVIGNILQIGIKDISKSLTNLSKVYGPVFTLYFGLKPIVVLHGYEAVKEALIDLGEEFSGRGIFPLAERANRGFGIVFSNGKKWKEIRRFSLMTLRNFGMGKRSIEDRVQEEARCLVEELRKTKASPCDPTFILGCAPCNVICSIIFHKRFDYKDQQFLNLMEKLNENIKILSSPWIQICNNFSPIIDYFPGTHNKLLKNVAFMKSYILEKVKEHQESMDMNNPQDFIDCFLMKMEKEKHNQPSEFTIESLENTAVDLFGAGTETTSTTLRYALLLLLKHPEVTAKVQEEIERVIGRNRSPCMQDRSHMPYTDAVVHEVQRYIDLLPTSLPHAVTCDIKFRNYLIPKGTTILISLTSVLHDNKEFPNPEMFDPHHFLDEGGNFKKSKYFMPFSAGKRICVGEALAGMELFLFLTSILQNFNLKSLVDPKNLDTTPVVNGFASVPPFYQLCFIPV

Cytochrome P450 2D6 = Cytochrome P450 2D6 (Homo sapiens, UniProt P10635); experiment: Inhibition of CYP2D6 (unknown origin); assay type: ADME
Cytochrome P450 2D6, sequence (P10635 whole entry): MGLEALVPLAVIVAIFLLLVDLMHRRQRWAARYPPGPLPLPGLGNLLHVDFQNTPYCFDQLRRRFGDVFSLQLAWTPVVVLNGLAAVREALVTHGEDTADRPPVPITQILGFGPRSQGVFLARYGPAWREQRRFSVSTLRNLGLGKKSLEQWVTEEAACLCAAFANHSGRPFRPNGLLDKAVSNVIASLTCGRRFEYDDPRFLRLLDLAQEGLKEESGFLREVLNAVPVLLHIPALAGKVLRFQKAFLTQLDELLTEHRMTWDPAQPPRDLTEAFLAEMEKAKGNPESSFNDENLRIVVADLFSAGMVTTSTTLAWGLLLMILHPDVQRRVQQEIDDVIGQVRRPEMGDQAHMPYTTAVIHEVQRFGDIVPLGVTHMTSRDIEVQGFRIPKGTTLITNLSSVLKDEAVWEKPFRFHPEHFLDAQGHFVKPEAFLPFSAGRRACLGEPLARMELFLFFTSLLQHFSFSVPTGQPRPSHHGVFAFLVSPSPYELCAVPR

Cytochrome P450 3A4 = Cytochrome P450 3A4 (Homo sapiens, UniProt P08684); experiment: Inhibition of CYP3A4 (unknown origin); assay type: ADME
Cytochrome P450 3A4, sequence (P08684 whole entry): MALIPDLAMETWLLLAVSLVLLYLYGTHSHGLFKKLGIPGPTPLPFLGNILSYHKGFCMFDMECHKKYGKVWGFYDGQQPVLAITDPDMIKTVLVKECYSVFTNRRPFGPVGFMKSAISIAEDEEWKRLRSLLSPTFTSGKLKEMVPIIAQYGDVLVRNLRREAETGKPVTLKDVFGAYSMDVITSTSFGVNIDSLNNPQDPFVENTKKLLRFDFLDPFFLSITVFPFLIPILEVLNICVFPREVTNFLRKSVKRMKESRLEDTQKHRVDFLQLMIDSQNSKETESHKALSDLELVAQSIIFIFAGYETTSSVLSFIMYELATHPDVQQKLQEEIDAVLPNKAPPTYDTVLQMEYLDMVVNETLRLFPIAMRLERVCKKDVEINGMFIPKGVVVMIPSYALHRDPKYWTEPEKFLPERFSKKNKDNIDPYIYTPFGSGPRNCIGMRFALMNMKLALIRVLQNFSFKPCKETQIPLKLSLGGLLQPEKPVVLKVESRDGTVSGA

[4] = Permeability across apical to basolateral side in human Caco2 cells; assay type: ADME, cell-based; conditions: Caco-2, read-out: permeability
[5] = molecular target: Voltage-gated inwardly rectifying potassium channel KCNH2 (Homo sapiens, UniProt Q12809); experiment: Inhibition of human ERG
Voltage-gated inwardly rectifying potassium channel KCNH2, sequence (Q12809 whole entry): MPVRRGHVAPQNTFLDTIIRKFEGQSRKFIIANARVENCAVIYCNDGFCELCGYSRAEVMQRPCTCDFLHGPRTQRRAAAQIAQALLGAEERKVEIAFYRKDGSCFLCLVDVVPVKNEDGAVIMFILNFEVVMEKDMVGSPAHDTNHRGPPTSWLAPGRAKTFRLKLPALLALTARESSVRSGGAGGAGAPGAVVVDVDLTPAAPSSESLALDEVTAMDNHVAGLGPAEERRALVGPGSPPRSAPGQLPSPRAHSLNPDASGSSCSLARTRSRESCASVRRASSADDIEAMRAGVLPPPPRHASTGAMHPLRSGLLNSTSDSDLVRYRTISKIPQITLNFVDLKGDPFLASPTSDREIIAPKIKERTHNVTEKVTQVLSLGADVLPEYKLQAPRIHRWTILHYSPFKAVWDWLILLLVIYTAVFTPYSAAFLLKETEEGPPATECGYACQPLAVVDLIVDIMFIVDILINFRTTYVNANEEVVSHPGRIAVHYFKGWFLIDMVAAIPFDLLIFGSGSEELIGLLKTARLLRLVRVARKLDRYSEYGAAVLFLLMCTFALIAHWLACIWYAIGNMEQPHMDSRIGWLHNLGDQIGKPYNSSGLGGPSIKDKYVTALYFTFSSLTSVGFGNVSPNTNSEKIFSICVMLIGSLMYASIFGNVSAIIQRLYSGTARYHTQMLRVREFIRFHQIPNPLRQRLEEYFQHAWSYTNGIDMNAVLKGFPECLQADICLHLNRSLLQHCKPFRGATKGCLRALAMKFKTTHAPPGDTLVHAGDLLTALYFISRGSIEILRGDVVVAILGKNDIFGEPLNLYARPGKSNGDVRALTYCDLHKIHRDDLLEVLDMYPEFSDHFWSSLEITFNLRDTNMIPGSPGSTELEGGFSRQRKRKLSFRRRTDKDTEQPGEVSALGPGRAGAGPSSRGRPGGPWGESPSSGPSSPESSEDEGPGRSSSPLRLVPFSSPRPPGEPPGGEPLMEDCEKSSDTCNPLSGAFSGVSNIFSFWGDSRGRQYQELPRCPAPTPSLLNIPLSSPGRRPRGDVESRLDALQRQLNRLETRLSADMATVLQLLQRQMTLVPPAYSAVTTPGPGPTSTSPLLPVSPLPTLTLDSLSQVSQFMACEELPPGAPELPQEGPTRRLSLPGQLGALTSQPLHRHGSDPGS

[6] = molecular target: T1, Aryl hydrocarbon receptor (Homo sapiens, UniProt P35869); experiment: Transactivation of AhR (unknown origin) assessed as upregulation of CYP1A2 at 3 to 8 microg/ml; assay type: ADME
T1 sequence (P35869 whole entry): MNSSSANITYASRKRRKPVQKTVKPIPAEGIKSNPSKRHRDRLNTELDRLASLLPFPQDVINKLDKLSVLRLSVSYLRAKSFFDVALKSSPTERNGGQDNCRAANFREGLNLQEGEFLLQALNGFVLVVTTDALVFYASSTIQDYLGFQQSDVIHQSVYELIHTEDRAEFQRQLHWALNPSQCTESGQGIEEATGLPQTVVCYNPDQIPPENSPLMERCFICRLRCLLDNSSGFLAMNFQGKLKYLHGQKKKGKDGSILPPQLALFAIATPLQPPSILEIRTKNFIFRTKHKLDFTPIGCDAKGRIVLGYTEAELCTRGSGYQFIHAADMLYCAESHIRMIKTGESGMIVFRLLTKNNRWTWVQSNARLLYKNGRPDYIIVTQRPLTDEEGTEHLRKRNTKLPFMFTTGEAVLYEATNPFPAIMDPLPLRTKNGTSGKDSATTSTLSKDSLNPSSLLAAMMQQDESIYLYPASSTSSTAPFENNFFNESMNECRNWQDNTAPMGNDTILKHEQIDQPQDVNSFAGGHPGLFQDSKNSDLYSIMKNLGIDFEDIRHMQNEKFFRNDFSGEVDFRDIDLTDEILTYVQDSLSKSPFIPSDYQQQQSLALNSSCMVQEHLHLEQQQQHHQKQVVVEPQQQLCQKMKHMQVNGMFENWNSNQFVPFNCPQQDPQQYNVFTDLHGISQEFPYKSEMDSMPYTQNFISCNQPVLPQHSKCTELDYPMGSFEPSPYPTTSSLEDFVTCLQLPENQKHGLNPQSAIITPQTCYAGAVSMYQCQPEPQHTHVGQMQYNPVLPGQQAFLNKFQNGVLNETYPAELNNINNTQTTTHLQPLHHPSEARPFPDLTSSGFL
How it was run: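 Nuclear receptor reporter-gene induction assay, with reporters coupled to PXR, CAR or AhR. Compound was tested at 0.1–1, 3 and 8 μg/mL. Positive controls were rifampin for PXR, CITCO for CAR and 3-methylcholanthrene for AhR.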

[7] = Mutagenicity in Salmonella typhimurium TA100; assay type: toxicity; conditions: salmonella enterica subsp. enterica serovar typhimurium
[8] = Mutagenicity in Salmonella typhimurium TA1535; assay type: toxicity; conditions: salmonella enterica subsp. enterica serovar typhimurium
[9] = Tmax in BALB/c mouse plasma at 100 mg/kg administered via oral gavage after 0.25 to 24 hrs by LC-MS analysis; assay type: ADME, organism-based
How it was run: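 Female BALB/c mice (20 g) got a single 100 mg/kg oral gavage dose. Three animals were sacrificed per time point at 0, 0.25, 0.5, 1, 2, 4, 8 and 24 h. Cardiac blood was spun at 12 000g, 4 °C for plasma. Lungs were bead-beaten in water and the supernatant taken. Both matrices were quantified by LC-MS/MS with an indole-2-carboxamide internal standard. Parameters came from noncompartmental analysis.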

[10] = AUClast in BALB/c mouse lung at 100 mg/kg administered via oral gavage after 0.25 to 24 hrs by LC-MS analysis; assay type: ADME, organism-based; conditions: in vivo
How it was run: (§1)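 Female BALB/c mice (20 g), single oral gavage dose of 100 mg/kg. Cardiac blood and lungs taken at 0, 0.25, 0.5, 1, 2, 4, 8 and 24 h (n = 3 per time point). Plasma separated by centrifugation; lungs bead-beaten in water and supernatant recovered. Drug quantified by LC-MS/MS against an indole-2-carboxamide internal standard. Parameters derived by noncompartmental analysis.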

[11] = Mean residence time (last) in BALB/c mouse plasma at 100 mg/kg administered via oral gavage by LC-MS analysis; assay type: ADME, organism-based; how it was run: as §1
[12] = Mean residence time (last) in BALB/c mouse lung at 100 mg/kg administered via oral gavage by LC-MS analysis; assay type: ADME, organism-based; how it was run: as §1
[13] = tested on: Mycobacterium tuberculosis; experiment: Antimycobacterial activity against Mycobacterium tuberculosis H37Rv infected in BALB/c mouse model assessed as reduction in CFU counts in lung at 200 mg/kg administered daily via oral gavage for 5 days per week measured after 28 days post dosage relative to control; assay type: functional
How it was run: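 Bactericidal-dose model in aerosol-infected BALB/c mice given 25, 50, 100 or 200 mg/kg orally in 0.5% carboxymethylcellulose in water for 4 weeks. Lung CFU compared with the count at treatment initiation; survival also recorded.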

[14] = tested on: Mycobacterium tuberculosis; experiment: Antimycobacterial activity against Mycobacterium tuberculosis H37Rv assessed as growth inhibition at 0.5 times MIC after 7 to 14 days in presence of 0.0313 times MIC of rifampin by alamar blue assay based Bliss synergy model analysis; assay type: functional
How it was run: (§2)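 Checkerboard of 2-fold dilutions, 4.0 to 0.0313 × MIC of each drug combined with rifampin. M. tuberculosis H37Rv at 1 × 10^4 CFU per well in 200 μL. Single-drug, blank and full-growth controls included. alamarBlue read-out, percent inhibition calculated. Bliss independence applied to wells below 1 × MIC; Δfaxy > 0 taken as synergy, < 0 as antagonism.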

[15] = tested on: Mycobacterium tuberculosis; experiment: Antimycobacterial activity against Mycobacterium tuberculosis H37Rv assessed as growth inhibition at 0.25 times MIC after 7 to 14 days in presence of 0.25 times MIC of rifampin by alamar blue assay based by Bliss synergy model analysis; assay type: functional; how it was run: as §2
[16] = Oral bioavailability in BALB/c mouse at 100 mg/kg administered for 30 to 120 mins followed by Mycobacterium tuberculosis H37Rv addition to compound treated serum incubated for 7 days by alamar blue reagent based serum inhibition titration assay; assay type: ADME, organism-based; conditions: in vivo
How it was run: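 Six-week-old female BALB/c mice (20 g) given one oral dose as suspension in 0.5% CMC in water; isoniazid 10 mg/kg as positive control, vehicle as negative. Serum collected at 30, 60 and 120 min, pooled from three mice per time point, 2-fold serially diluted. 10^4 CFU H37Rv added per well, 7 days at 37 °C. alamarBlue added for 16−18 h, fluorescence read at Ex544/Em590 and plotted against serum titration.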

Question: What does the source list for `C[C@@H]1[C@H]2C[C@@H](C[C@H]1NC(=O)c1cc3c(F)cc(F)cc3[nH]1)C2(C)C`?
Answer: MIC [1]: 23 µM (≈ 7.65 µg/mL); IC50 (Vero): ≥ 192 µM; selectivity ratio [2]: ≥ 16000; remaining at 1 h, 3 µM [3]: 69.5%; inhibition (INH) (Cytochrome P450 2C9): -5.2%; inhibition (INH) (Cytochrome P450 2D6): 36.6%; inhibition (INH) (Cytochrome P450 3A4): -6.7%; Papp A→B [4]: 0.19 ×10⁻⁶ cm/s; IC50 [5]: > 30 µM; Activity [6]: Active; Activity [7]: Non-Toxic; Activity [8]: Non-Toxic; Tmax [9]: 4 h; AUClast [10]: 51 µg·h/g; MRT last [11]: 7.28 h; MRT last [12]: 8.49 h; Activity [13]: 0.6 log10CFU; growth inhibition (GI) [14]: 99.2%; growth inhibition (GI) [15]: 99.4%; Drug uptake [16]: Active
